Consider 38 variants from the RNAGym collection of RNA variant scans (doi:10.1126/science.aae0568).

Fewer inactive variants are shown than the library holds. Bounds are passed on as bounds.

B1: tRNA (parent)
chain: GUUCCGUUGGCGUAAUGGUAACGCGUCUCCCUCCUAAGGAGAAGACUGCGGGUUCGAGUCCCGUACGGAACG

In the data set the parent is B1. The experiment in a line: yeast fitness relative to wild type (ratio to wild type); higher = fitter; tRNA-Arg(CCU), competitive growth, 37 C, YPD. An outline of the steps:
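Gene amplicons from the start population and from each of six end populations were read by 100-nucleotide paired-end sequencing. Those end populations came from pooled Saccharomyces cerevisiae strains carrying tRNA-Arg(CCU) gene variants at the native locus, competed in YPD at 37°C for 24 hours. Fitness relative to wild type was worked out from changes in genotype frequencies. Genotypes needed ≥ 100 starting reads, and estimates < 0.5 were set to 0.5.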
On to GUUCCGUUGGCGUACUGAUAACGGGUCUCCCUCCUAAGGAGAAGACUGCGGGUUAGAGUCCCGUACGGAACG [A15C G18A C24G C55A], for which the yeast fitness is not above 0.5. On to GUUCCGUUGGCGUACUCGUAACGCGUCUCCGUCCUAAGGAGAAGACUGCCGGUUCGAGUCCGGUACGGACCG [A15C G17C C31G G50C C62G A70C], for which the yeast fitness was not above 0.5. For GUUCCGUUGGCGUACUGGUAACGCGUCUCCCUCCUAAGGAGAAGAUUGCGAGUUCGAGUCCCGUAAGGAACG [A15C C46U G51A C66A], the yeast fitness was not above 0.5. On to GUUCCGUUGGCGUACUGGUAACACGUCUCCCUCCUAAGGAGCAGACUACCGGUUCGAGUCCCGUACGGAACG [A15C G23A A42C G48A G50C], for which the yeast fitness was not above 0.5. With GUUCCGUUGGCGUACUAAUAACGCGUCUCCCUCCUCAGGAGAAGACUGCGGGUUCGAGUCCCGUACGGAACG [A15C G17A G18A A36C] the figure was not above 0.5; with GUUCCGUUGGCGUACUGGUAACGCGUCUCCCUCCUAAAGAGAAGACUGAGGGUUCGAGUCCCGUACGGAACG [A15C G38A C49A], not above 0.5; with GUUCCGUUGGCGUACUGGUAACCCGUCUCCCUCCUAAGGAGAAGACUGCGGGUUCGAGUUCCGUACGGAACG [A15C G23C C60U], not above 0.5. Turning to GUUCCGUUGGCGUACUCGUAACGCGUCUCCCUCCUAAGGAGAAGACUGCGGGUUCGAGUCCCGUACGGAACG [A15C G17C], the yeast fitness was found to be 0.62.

Turning to GUUCCGUUGGCGUACUGGUAACGCGUCUCCGUCCUAAGGAGAAGACUGCGGGUUCGAGUCCCGUACGGAACG [A15C C31G], the yeast fitness was 0.632.

In the case of GUUCCGUUGGCGUACUGGUAACCCGUCUCCCUCCUAAGGAGAAGACUGCGGGUUCGAGUUCCGUACGGGACG [A15C G23C C60U A69G], the yeast fitness was not above 0.5. The figure for GUUCCGUUGGCGUACUAGUAACGCGUCUCCCUCCUAACGAGAAGACUGCGGGUUCGAGUCCUGUACGGAACG [A15C G17A G38C C62U] is not above 0.5; for GUUCCGUUGGCGUACUAGUAACGCGUCUCCCUCCUAAGGAGAAGACUGCGGGUCGGAGUCCCGUACGGAACG [A15C G17A U54C C55G] it is not above 0.5. For GUUCCGUUGGCGUACUGGUAACGCAUCACCCUCCUAAGGAGAAGACUGCGGGUUCGAGUCCCGUACGGAACG [A15C G25A U28A], the yeast fitness is not above 0.5. Turning to GUUCCGUUGGCGUACUGGUAACGCGUCUCCCUCCUAAGGAGAAGACUGCAGGUUUGAGUCGCGUACGGAACG [A15C G50A C55U C61G], the yeast fitness was 0.804.

For GUUCCGUUGGCGUACUGGUAACGCGUCUCCCUCCUAAGAAGAAGACUGCGGGUUCGAGUCCCGUGCGGAACG [A15C G39A A65G], the yeast fitness is 0.517. With GUUCCGUUGGCGUACUGGUAACGCGUCUCCCUCCUAAGAAGAAGACUGCGGGUUCGAGUCCCGUACAGAACG [A15C G39A G67A] the figure was not above 0.5. The figure for GUUCCGUUGGCGUACUGGUAACGCGUCUCCCUUCUAAGGAGAAGACGGUGGCUUCGAGUCCCGUACGGAGCG [A15C C33U U47G C49U G52C A70G] is 0.585; for GUUCCGUUGGCGUACUGGUAACGCGUCUCACUCCUAAGGAGAAGACUCCGGGUUCCAGUCCCGUACGGAACG [A15C C30A G48C G56C] it is not above 0.5; for GUUCCGUUGGCGUACUGGUAACGCGUCUCCGUCCUAAGGUGAAGACUGCGGGUUCGAGUCCCGUACGGAACG [A15C C31G A40U] it is 0.624. With GUUCCGUUGGCGUACUGGUAACGCGUCUCCCUCCUAAGGAGAAGACUACGGGUUCGAGUCCCGGACGGAACG [A15C G48A U64G] the figure was 0.593; with GUUCCGUUGGCGUACUGGUAACGCAUCUCCCUCCUAAGGAGAAGACUGCGGGUUCGAGUCCCGUCCGGAACG [A15C G25A A65C], 0.711.

Take GUUCCGUUGGCGUACUGGUAACGCGUCUCCCUUCUUAGGAGAAGACUGCGGGUUCGAGUCCCGUAUGGAACG [A15C C33U A36U C66U]: the yeast fitness is not above 0.5. The figure for GUUCCGUUGGCGUACUGGUAACGCGUCUCCCUCCUAAGGAGAAGACUGCGGGUUAGAGUCCCGUACGGAACG [A15C C55A] is 0.562. With GUUCCGUUGGCGUACUGGUAACGCGUCUCCAUCCUAAGGAGAAGACUGCGGGUUCGAGCCCCAUACGGGACG [A15C C31A U59C G63A A69G] the figure was not above 0.5. Take GUUCCGUUGGCGUACUGGUAACGCGUCUCCCUCCUAAGAAGAAGACUGCGGGUUCGAGUCCCGCGCGGAACG [A15C G39A U64C A65G]: the yeast fitness was not above 0.5. With GUUCCGUUGGCGUACUGGUAACGCGUCUCCCUCCUAAGAAGAAGACUGCGGGUUCGGGUCCCGUAUGGAACG [A15C G39A A57G C66U] the figure was not above 0.5; with GUUCCGUUGGCGUACUGGUAACGCGUCUCCAUCAUAAGGAGAAGACUGCGGGUUCGAGUCCCGUACCGAACG [A15C C31A C34A G67C], not above 0.5; with GUUCCGUUGGCGUACUGGUAACGCCUCUUCCUCCCAAGGAGAUGACUGCGGGUUCGAGUCCCGUACCGAACG [A15C G25C C29U U35C A43U G67C], not above 0.5. In the case of GUUCCGUUGGCGUACUAGUAACGCGUCUCCCUCCUAAGGAGAAGACUGCGGGUUCGCGUCCCGUACGGAACG [A15C G17A A57C], the yeast fitness came out at 0.527. Take GUUCCGUUGGCGUACUGGUAACGCGUCUCCUUCCUAAGGAGAAGACUGCGGGUUCGAGUCCGGGGCCGAACG [A15C C31U C62G U64G A65G G67C]: the yeast fitness is not above 0.5. In the case of GUUCCGUUGGCGUACUGGUAACGCGUCUCCAUCCCAAGGAGAAGUCUGCGGGUUCGAGUCCCGUACGGAACG [A15C C31A U35C A45U], the yeast fitness is not above 0.5. With GUUCCGUUGGCGUACUGAGAACGCGUCUCCCUCCUAAGGAGAAGACUGCGGGUUCGACUCCCGUACGGAACG [A15C G18A U19G G58C] the figure was not above 0.5; with GUUCCGUUGGCGUACUGGUAACGCGUCUCCCUCCUAAGGAGAAAACUGCGGGCUCGAGUCCCGCACGGAACG [A15C G44A U53C U64C], not above 0.5. As to GUUCCGUUGGCGUACUGGUAACGCGUCUCCCUCCUAAGGAGAAGACUGGGGGUUCGAGUCCUGUACGGAACG [A15C C49G C62U], the yeast fitness came to 0.636. The figure for GUUCCGUUGGCGUACUGGUAACGCGUCUCCCUCGUAUGGAGAAGAGUGCGGGUUCGAGUCCCGUACGGUACG [A15C C34G A37U C46G A69U] is not above 0.5; for GUUCCGUUGGCGUACUGGUAACGCGUCUCCCUCGUAAGGAGAAGACUGCGGGUUCGAGUUCCGUACGGAACG [A15C C34G C60U] it is not above 0.5. As for GUUCCGUUGGCGUACUGGUAACGCGUCUCCCUCCUAAGGAGAAGACUGCAGGUUCGAGUGCCGGACGGAACG [A15C G50A C60G U64G], the yeast fitness was not above 0.5. As for GUUCCGUUGGCGUACUGGUAACGCCUCUUCCUCCCAAGGAGAUGACUGCGGGUUCGAGUCCCGUACGGUACG [A15C G25C C29U U35C A43U A69U], the yeast fitness is not above 0.5.
